Results: PubChem BioAssay
The source made the active and inactive calls.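 How the source made its calls, unless noted: active means inhibition of the reporter signal at or above 50%; inactive means inhibition below 50%.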

Legend:
[1] = inhibitors of TNFa-induced NFkB p65 translocation, primary screen, imaging, HUVEC, MLSMR starter and 10KST1 sets (AID 438;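 active means inhibition above 20% together with a positive visual image hit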;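 further: compound added about 3h40 before a 20 min TNFalpha stimulation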;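 on inhibition: signal is the nuclear over cytoplasmic p65 intensity ratio per well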); conditions: HUVEC TNFa-induced p65 nuclear translocation; cell count: measured here: nuclei count (cytotoxicity indicator), at 2.08 µM; inhibition: at 2 µM, stronger effect = higher value, 0% TNFa-plus-vehicle, 100% no-TNFa wells
[2] = reduction of polyQ htt aggregates in cells – imaging, exon1htt(103Q)mCFP cells, high-content imaging, primary screen (AID 483;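 active means visual image review flags a hit and inhibition of aggregation exceeds 20%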;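 further: compound exposure lasted 3 days before fixation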;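 on nuclei count: percent of the per-plate median nuclei count of sample wells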); conditions: exon1htt(103Q)mCFP cell line, aggregate imaging, at 2 µM; inhibition of aggregation: stronger effect = higher value; nuclei count: measured here: cell count, toxicity
[3] = endothelial E-selectin expression blockers – imaging, HUVEC, immunofluorescence, MLSMR starter and 10KST1 sets, primary screen (AID 487;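 active means visually confirmed hit in the image check and inhibition above 20%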;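 on inhibition: signal is fraction of cell area covered by stained E-selectin grains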;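 on nuclei count: 100% = median nuclei count of all wells on the same plate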); conditions: HUVEC TNFalpha-induced E-selectin immunofluorescence imaging, at 2 µM; inhibition: stronger effect = higher value; nuclei count: measured here: cell number, toxicity
[4] = biological target: Voltage-gated potassium channel subunit beta-2 (Rattus norvegicus) (UniProt P62483); test: inhibitors of rat Kvbeta2 reductase activity – biochemical, NADPH fluorescence, primary screen (AID 622;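 active means fluorescence slope higher than the sample average by over 3 SD, cut at about -0.22 in these data, passing the limit was not always enough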;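 further: slope of raw intensity against log time taken from 70 to 1610 s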); conditions: recombinant KvBeta, 4-cyanobenzaldehyde reduction, at 10 µM, stronger effect = higher value
[5] = biological target: Voltage-gated potassium channel subunit beta-2 (Rattus norvegicus) (UniProt P62483); test: enhancers of rat Kvbeta2 NADPH turnover – biochemical, NADPH fluorescence, primary screen (AID 623;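 active means NADPH fluorescence slope more negative than the mean of all samples by about 3 SD, 99.7% confidence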;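 further: fluorescence intensity change per second fitted from 20 to 320 s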); conditions: Recombinant KvBeta, NADPH fluorescence decrease slope, 10 min; at 10 µM; stronger effect = lower value
[6] = biological target: Muscarinic acetylcholine receptor M4 (Homo sapiens) (UniProt P08173); test: M4-linked GIRK flux change, two-sided – cell-based, HEK293 M4/GIRK, thallium flux, BTC-AM, M4 allosteric agonist project, primary screen (AID 625;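 active means fluorescence slope after compound addition differing from the mean of all tested samples at 99.7% confidence, mostly higher but some lower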;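 further: thallium influx through GIRK channels coupled to M4 in HEK293 cells with BTC-AM dye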); conditions: at 10 µM, actives lie on both sides
In short: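 Material: M4/GIRK1/GIRK2 stable HEK293 cell line. Medium: pH 7.3 thallium assay buffer. Dosing: single compound concentration, 10 µM final. Schedule: 1 h dye loading, 2 min kinetic read. Measured by: kinetic fluorescence with BTC-AM dye. Read-out: post-addition slope, 15–24 s, of baseline-normalized fluorescence. Benchmarks: carbachol and DMSO controls.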

[7] = blockers of RIG-like receptor reporter activation – cell-based, Sendai virus stimulus, luciferase, 10K MLSCN set, TLR/RLR signaling modifier project, primary screen (AID 602276;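 active means inhibition at or above 50% at 10 µM; inactive means inhibition below 50%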;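 further: firefly luciferase from ISG56 promoter only with Renilla not read in this screen; 0% = Sendai virus plus DMSO and 100% = medium plus DMSO without virus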); conditions: HEK293 RL24 IRF3 luciferase reporter, at 10 µM, stronger effect = higher value
[8] = TLR3 IRF3 reporter activation blockers – cell-based, poly I:C stimulus, luciferase, 10K MLSCN set, primary screen (AID 602277); conditions: HEK293-TLR3 RL24 IRF3 luciferase reporter, at 10 µM, stronger effect = higher value

Sequence of Muscarinic acetylcholine receptor M4 (Homo sapiens) (P08173 whole entry, looked up): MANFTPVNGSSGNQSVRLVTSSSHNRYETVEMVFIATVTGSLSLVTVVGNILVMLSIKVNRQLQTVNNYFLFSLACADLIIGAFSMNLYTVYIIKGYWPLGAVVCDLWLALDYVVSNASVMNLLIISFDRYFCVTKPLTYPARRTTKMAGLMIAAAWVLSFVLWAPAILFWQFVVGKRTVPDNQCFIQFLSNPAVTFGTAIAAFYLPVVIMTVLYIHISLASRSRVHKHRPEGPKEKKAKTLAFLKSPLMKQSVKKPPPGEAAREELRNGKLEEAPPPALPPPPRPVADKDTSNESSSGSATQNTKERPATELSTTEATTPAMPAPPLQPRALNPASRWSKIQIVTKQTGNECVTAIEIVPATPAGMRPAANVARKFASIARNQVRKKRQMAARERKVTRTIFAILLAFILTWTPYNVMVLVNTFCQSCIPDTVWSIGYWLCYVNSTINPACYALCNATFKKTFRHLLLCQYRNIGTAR
Sequence of Voltage-gated potassium channel subunit beta-2 (Rattus norvegicus) (P62483 whole entry, looked up): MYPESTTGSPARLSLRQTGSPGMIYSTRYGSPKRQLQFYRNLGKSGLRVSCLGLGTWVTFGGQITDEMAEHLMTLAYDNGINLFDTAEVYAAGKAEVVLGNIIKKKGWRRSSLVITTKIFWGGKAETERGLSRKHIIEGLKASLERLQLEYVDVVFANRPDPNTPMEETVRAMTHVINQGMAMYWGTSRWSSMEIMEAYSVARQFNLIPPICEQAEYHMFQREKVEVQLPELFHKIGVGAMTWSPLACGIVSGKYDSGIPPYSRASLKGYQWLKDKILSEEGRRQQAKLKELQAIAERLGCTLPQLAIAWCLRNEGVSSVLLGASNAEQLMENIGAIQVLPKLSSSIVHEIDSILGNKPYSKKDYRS

SMILES	cell count [1]	inhibition [1]	inhibition of aggregation [2]	nuclei count [2] [%]	inhibition [3]	nuclei count [3] [%]	fluorescence slope [4]	NADPH fluorescence slope [5]	fluorescence slope [6]	inhibition [7]	inhibition [8]
CCCOc1ccc(C2C(C(=O)c3ccc(C)o3)=C(O)C(=O)N2Cc2cccnc2)cc1 (stereo not given)	755	-2.8% (inactive)	-9.2% (inactive)	105	35.3% (inactive)	107	-0.495 (inactive)	9.3e-06 (inactive)	0.00434 (inactive)	9.82% (inactive)	3.74% (inactive)
CCOc1ccccc1NS(=O)(=O)c1c(C)noc1C	389	5.5% (inactive)	42.8% (inactive)	97.1	-3.1% (inactive)	111	-0.461 (inactive)	4.7e-05 (inactive)	0.00758 (inactive)	0.4% (inactive)	24.4% (inactive)
CCOc1ccc(NC(=O)c2ccncc2)cc1	631	3.6% (inactive)	8.2% (inactive)	98.3	-122% (inactive)	106	-0.466 (inactive)	-4.7e-05 (inactive)	0.0047 (inactive)	-5.38% (inactive)	-19.1% (inactive)
CSc1nc2c(ccc3ccccc32)o1	572	4.2% (inactive)	-4.8% (inactive)	104	-70.5% (inactive)	102	-0.566 (inactive)	-1.5e-05 (inactive)	0.00656 (inactive)	-5.19% (inactive)	-21.2% (inactive)
COCCCNC(=O)C(Cc1ccccc1)NS(=O)(=O)c1ccc2c(c1)c(=O)n(C)c(=O)n2C (stereo not given)	561	-2.5% (inactive)	42.3% (active)	94.5	-10.2% (inactive)	117	-0.468 (inactive)	-8e-06 (inactive)	0.00611 (inactive)	-1.6% (inactive)	19.2% (inactive)
O=C(CN(c1ccc(F)cc1)S(=O)(=O)c1ccc2c(c1)OCCO2)NCC1CCCO1 (stereo not given)	472	0.8% (inactive)	-6.6% (inactive)	92.4	-58.6% (inactive)	107	-0.453 (inactive)	-4.3e-05 (inactive)	0.00466 (inactive)	17% (inactive)	24.3% (inactive)
COc1ccc(OCCCC(=O)Nc2ccc3c(c2)OCCO3)cc1	467	10.1% (inactive)	-6.5% (inactive)	104	-237% (inactive)	140	-0.299 (inactive)	-2.2e-05 (inactive)	0.00647 (inactive)	-5.01% (inactive)	-17.3% (inactive)
CCN(c1ccc(OC)cc1)S(=O)(=O)c1ccc2c(c1)CCN2C(=O)CCC(=O)O	625	8.3% (inactive)	-38.2% (inactive)	92.1	-35.6% (inactive)	115	-0.454 (inactive)	2.3e-05 (inactive)	0.00631 (inactive)	14.1% (inactive)	20.9% (inactive)
Cc1cc(NC(=O)C23CCC(C)(c4nc5cc(Cl)c(Cl)cc5nc42)C3(C)C)no1 (stereo not given)	409	4.3% (inactive)	7.4% (inactive)	104	-116% (inactive)	92.1	-0.577 (inactive)	-4.4e-05 (inactive)	0.00686 (inactive)	12.2% (inactive)	15.9% (inactive)
COC(=O)c1ccc(CSc2nc(-c3ccc(OC)cc3)nc3c2c(=O)n(C)c(=O)n3C)o1	487	8.9% (inactive)	-0.5% (inactive)	89.2	-5.9% (inactive)	103	-0.409 (inactive)	0.000102 (inactive)	0.00884 (inactive)	24% (inactive)	30.6% (inactive)
Cc1sc2ncnc(OCC(=O)N3CCN(S(=O)(=O)c4ccccc4)CC3)c2c1C	247	-7.7% (inactive)	11.8% (inactive)	90.7	16.8% (inactive)	91.8	-0.498 (inactive)	3.8e-05 (inactive)	0.00565 (inactive)	16.8% (inactive)	15.1% (inactive)
COc1ccc(CC(=O)OCC(=O)NC(=O)NC2CCCCC2)cc1	505	-13.7% (inactive)	-0.9% (inactive)	80.9	-5.5% (inactive)	121	-0.509 (inactive)	4.4e-05 (inactive)	0.00502 (inactive)	9.64% (inactive)	15.4% (inactive)
C=CCn1c(Cc2csc(N)n2)nnc1SCC(=O)OCC	313	-3.5% (inactive)	18.2% (inactive)	86.3	25.2% (inactive)	77.4	-0.48 (inactive)	-2.5e-05 (inactive)	0.00546 (inactive)	4.87% (inactive)	10% (inactive)
COc1cccc(C(=O)Nc2cc(NC(=O)c3ccco3)ccc2OC)c1	406	10.9% (inactive)	24.4% (inactive)	88.1	17.3% (inactive)	98.6	-0.572 (inactive)	-3.4e-05 (inactive)	0.00583 (inactive)	19.4% (inactive)	4.19% (inactive)
Cc1cc(NCCN(C)C)n2nc(-c3cccs3)cc2n1	597	7.8% (inactive)	6.4% (inactive)	102	-69% (inactive)	114	-0.335 (inactive)	-6.9e-05 (inactive)	0.00655 (inactive)	-3.67% (inactive)	1.86% (inactive)
CCCCNC(=O)CN(C1CCCCC1)S(C)(=O)=O	422	1.2% (inactive)	-3.6% (inactive)	99.8	-22.8% (inactive)	103	-0.551 (inactive)	1.8e-07 (inactive)	0.0049 (inactive)	16.6% (inactive)	14.9% (inactive)
Cc1nn(-c2ccccc2)c2c1C(c1c(C)[nH]c(C#N)c1C)C(C#N)=C(N)O2 (stereo not given)	565	-13.4% (inactive)	9.2% (inactive)	86	15.4% (inactive)	101	-0.391 (inactive)	8.5e-05 (inactive)	0.00623 (inactive)	8.98% (inactive)	13% (inactive)
COCCNC(=O)CN(C)S(=O)(=O)c1ccc2c(c1)OCCO2	577	-12.1% (inactive)	-1.9% (inactive)	101	-59.8% (inactive)	108	-0.527 (inactive)	1.9e-05 (inactive)	0.00472 (inactive)	11.9% (inactive)	21.2% (inactive)
N#Cc1c(N2C(=O)C3C4C=CC(C4)C3C2=O)sc2c1CCC2 (stereo not given)	493	-24.7% (inactive)	-12.7% (inactive)	92.9	-17.4% (inactive)	96.7	-0.417 (inactive)	-5.2e-05 (inactive)	0.00524 (inactive)	14.5% (inactive)	18.6% (inactive)
Cc1cc(C)nc(N2CCCC(C(=O)Nc3nc4ccc(S(C)(=O)=O)cc4s3)C2)n1 (stereo not given)	599	1.8% (inactive)	2.6% (inactive)	117	6.8% (inactive)	107	-0.459 (inactive)	9.7e-05 (inactive)	0.00564 (inactive)	12% (inactive)	11.5% (inactive)
